In brackets after ≈: the same amount, converted by molar mass. *1 amine or outer side, *2 acyl side, *3 side chain or, on linkers, in order; H or OH if unused. Where a SMILES comes first, the peptide text is derived from it. Bridges are numbered along the chain shown (N, C = ends). [ ]: non-standard residue; d: D form. The star is where a group is joined. pTerphenylCO(4''-OnC5H11) = CCCCCOc1ccc(-c2ccc(-c3ccc(C(=O)*)cc3)cc2)cc1; Orn(4R-OH,5R-OH) = O=C([C@H](C[C@@H](O)[C@@H](O)N[*:3])N[*:1])[*:2]; hTyr(3S-OH,4S-OH) = N[C@H](C(=O)O)[C@H](O)[C@@H](O)c1ccc(O)cc1; Pro(3S-OH,4S-Me) = C[C@H]1CN[C@H](C(=O)O)[C@H]1O; Hyp = O=C(O)[C@@H]1C[C@@H](O)CN1
Experiments:
Assay type in all cases: functional
[1] = system: Candida albicans; experiment: Antifungal activity against Candida albicans HK04M102095 after 24 hrs by CLSI M27-A test
Procedure, shortened: (§1)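 CLSI M27-A broth microdilution with aqueous doubling dilutions of drug. Inoculum grown overnight at 30°C in NGY medium, then added to MOPS-buffered RPMI 1640 at an initial 10^3 yeasts/ml. Incubated 35°C for 24 h. MIC read visually as the lowest concentration giving a marked decrease in visible growth; paradoxical or trailing growth noted.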

[2] = system: Candida dubliniensis; experiment: Antifungal activity against Candida dubliniensis SCS59662 after 24 hrs by CLSI M27-A test
Procedure, shortened: (§2)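 Broth microdilution with echinocandins as aqueous doubling dilutions. Yeasts were grown overnight at 30°C in NGY and seeded at 10^3 yeasts/ml initial concentration in MOPS-buffered RPMI 1640, then incubated at 35°C for 24 h. The MIC was read visually as the lowest concentration giving a marked decrease in visible growth; paradoxical or trailing growth was noted.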

[3] = system: Candida albicans; experiment: Antifungal activity against Candida albicans CAI4RI after 24 hrs by CLSI M27-A test; procedure, shortened: as §1
[4] = system: Candida albicans; experiment: Antifungal activity against Candida albicans T28 after 24 hrs by EUCAST test
Procedure, shortened: (§3)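 EUCAST broth microdilution with aqueous doubling dilutions of drug. Inoculum grown overnight at 30°C in NGY, then added to MOPS-buffered RPMI 1640 with 2% glucose at an initial 10^5 yeasts/ml. Incubated 35°C for 24 h. MICs taken from triplicate spectrophotometric dose-response data as 50% and 80% growth-reduction endpoints.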

[5] = system: Candida dubliniensis; experiment: Antifungal activity against Candida dubliniensis Leic952 after 24 hrs by EUCAST test
Procedure, shortened: (§4)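 Yeasts were grown overnight at 30°C in NGY, then inoculated at 10^5 yeasts/ml initial concentration into MOPS-buffered RPMI 1640 with 2% glucose containing aqueous doubling dilutions of drug. Plates were held at 35°C for 24 h. MICs came from triplicate spectrophotometric dose-response data at 50% and 80% growth-reduction endpoints. Trailing meant a >100-fold gap between these endpoints; paradoxical meant regrowth ≥5% above the curve minimum.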

[6] = system: Candida albicans; experiment: Antifungal activity against Candida albicans NR2 after 24 hrs by CLSI M27-A test; procedure, shortened: as §1
[7] = system: Candida albicans; experiment: Antifungal activity against Candida albicans Y109 after 24 hrs by CLSI M27-A test; procedure, shortened: as §1
[8] = system: Candida dubliniensis; experiment: Antifungal activity against Candida dubliniensis SCS65875C after 24 hrs by EUCAST test; procedure, shortened: as §4
[9] = system: Candida albicans; experiment: Antifungal activity against Candida albicans SCS67023C after 24 hrs by EUCAST test; procedure, shortened: as §3
[10] = system: Candida albicans; experiment: Antifungal activity against Candida albicans NR3 after 24 hrs by CLSI M27-A test; procedure, shortened: as §1
[11] = system: Candida albicans; experiment: Antifungal activity against Candida albicans T25 after 24 hrs by CLSI M27-A test; procedure, shortened: as §1
[12] = system: Candida albicans; experiment: Antifungal activity against Candida albicans CAI4RI after 24 hrs by EUCAST test; procedure, shortened: as §3
[13] = system: Candida albicans; experiment: Antifungal activity against Candida albicans B06-341 after 24 hrs by CLSI M27-A test; procedure, shortened: as §1
[14] = system: Candida dubliniensis; experiment: Antifungal activity against Candida dubliniensis AMCC after 24 hrs by EUCAST test; procedure, shortened: as §3
[15] = system: Candida albicans; experiment: Antifungal activity against Candida albicans NR3 after 24 hrs by EUCAST test; procedure, shortened: as §3
[16] = system: Candida dubliniensis; experiment: Antifungal activity against Candida dubliniensis KR after 24 hrs by EUCAST test; procedure, shortened: as §4
[17] = system: Candida dubliniensis; experiment: Antifungal activity against Candida dubliniensis 75/043 after 24 hrs by EUCAST test; procedure, shortened: as §3
[18] = system: Candida albicans; experiment: Antifungal activity against Candida albicans JIMS146204 after 24 hrs by EUCAST test; procedure, shortened: as §3
[19] = system: Candida albicans; experiment: Antifungal activity against Candida albicans AM2003/0083 after 24 hrs by CLSI M27-A test; procedure, shortened: as §1
[20] = system: Candida albicans; experiment: Antifungal activity against Candida albicans NR4 after 24 hrs by CLSI M27-A test; procedure, shortened: as §1
[21] = system: Candida albicans; experiment: Antifungal activity against Candida albicans T32 after 24 hrs by EUCAST test; procedure, shortened: as §3
[22] = system: Candida dubliniensis; experiment: Antifungal activity against Candida dubliniensis 90/033 after 24 hrs by EUCAST test; procedure, shortened: as §3
[23] = system: Candida dubliniensis; experiment: Antifungal activity against Candida dubliniensis ST after 24 hrs by CLSI M27-A test; procedure, shortened: as §2
[24] = system: Candida dubliniensis; experiment: Antifungal activity against Candida dubliniensis ST after 24 hrs by EUCAST test; procedure, shortened: as §4
[25] = system: Candida albicans; experiment: Antifungal activity against Candida albicans NR4 after 24 hrs by EUCAST test; procedure, shortened: as §3
[26] = system: Candida dubliniensis; experiment: Antifungal activity against Candida dubliniensis J931021 after 24 hrs by EUCAST test; procedure, shortened: as §4
[27] = system: Candida albicans; experiment: Antifungal activity against Candida albicans T32 after 24 hrs by CLSI M27-A test; procedure, shortened: as §1
[28] = system: Candida albicans; experiment: Antifungal activity against Candida albicans JIMS132203 after 24 hrs by CLSI M27-A test; procedure, shortened: as §1
[29] = system: Candida albicans; experiment: Antifungal activity against Candida albicans AM2003/0083 after 24 hrs by EUCAST test; procedure, shortened: as §3
[30] = system: Candida dubliniensis; experiment: Antifungal activity against Candida dubliniensis B71507 after 24 hrs by CLSI M27-A test; procedure, shortened: as §2
[31] = system: Candida dubliniensis; experiment: Antifungal activity against Candida dubliniensis 75/043 after 24 hrs by CLSI M27-A test; procedure, shortened: as §1
[32] = system: Candida albicans; experiment: Antifungal activity against Candida albicans SCS67023C after 24 hrs by CLSI M27-A test; procedure, shortened: as §1
[33] = system: Candida dubliniensis; experiment: Antifungal activity against Candida dubliniensis SCS17154969-1 after 24 hrs by CLSI M27-A test; procedure, shortened: as §2
[34] = system: Candida albicans; experiment: Antifungal activity against Candida albicans SCS68858 after 24 hrs by CLSI M27-A test; procedure, shortened: as §1
[35] = system: Candida dubliniensis; experiment: Antifungal activity against Candida dubliniensis J930936 after 24 hrs by EUCAST test; procedure, shortened: as §4
[36] = system: Candida albicans; experiment: Antifungal activity against Candida albicans T26 after 24 hrs by EUCAST test; procedure, shortened: as §3
[37] = system: Candida dubliniensis; experiment: Antifungal activity against Candida dubliniensis 910Aa after 24 hrs by CLSI M27-A test; procedure, shortened: as §1
[38] = system: Candida albicans; experiment: Antifungal activity against Candida albicans NR2 after 24 hrs by EUCAST test; procedure, shortened: as §3
[39] = system: Candida dubliniensis; experiment: Antifungal activity against Candida dubliniensis FS after 24 hrs by EUCAST test; procedure, shortened: as §4
[40] = system: Candida parapsilosis; experiment: Antifungal activity against Candida parapsilosis ATCC 22019 after 24 hrs by EUCAST test; conditions: Lodderomyces parapsilosis, ATCC 22019, 24 h; procedure, shortened: as §4
[41] = system: Candida albicans; experiment: Antifungal activity against Candida albicans Y109 after 24 hrs by EUCAST test; procedure, shortened: as §3
[42] = system: Candida albicans; experiment: Antifungal activity against Candida albicans B06-341 after 24 hrs by EUCAST test; procedure, shortened: as §3
[43] = system: Candida dubliniensis; experiment: Antifungal activity against Candida dubliniensis IK after 24 hrs by EUCAST test; procedure, shortened: as §4
[44] = system: Candida dubliniensis; experiment: Antifungal activity against Candida dubliniensis AMCC after 24 hrs by CLSI M27-A test; procedure, shortened: as §1
[45] = system: Candida dubliniensis; experiment: Antifungal activity against Candida dubliniensis Leic952 after 24 hrs by CLSI M27-A test; procedure, shortened: as §2

`CCCCCOc1ccc(-c2ccc(-c3ccc(C(=O)N[C@H]4C[C@@H](O)[C@@H](O)NC(=O)[C@@H]5[C@@H](O)[C@@H](C)CN5C(=O)[C@H]([C@@H](C)O)NC(=O)[C@H]([C@H](O)[C@@H](O)c5ccc(O)cc5)NC(=O)[C@@H]5C[C@@H](O)CN5C(=O)[C@H]([C@@H](C)O)NC4=O)cc3)cc2)cc1` [ANIDULAFUNGIN] ({pTerphenylCO(4''-OnC5H11)}-[Orn(4R-OH,5R-OH)]T[Hyp][hTyr(3S-OH,4S-OH)]T[Pro(3S-OH,4S-Me)]; lactam 1-C) gave an MIC50 [1] of no more than 0.032 µg/mL, an MIC50 [2] of no more than 0.032 µg/mL and an MIC50 [3] of 0.5 µg/mL (≈ 0.438 µM). It also gave an MIC50 [4] of no more than 0.032 µg/mL, an MIC50 [5] of 8 µg/mL (≈ 7.02 µM) and an MIC50 [6] of 0.5 µg/mL (≈ 0.438 µM). For the same molecule, the MIC50 [7] was 0.25 µg/mL (≈ 0.219 µM), the MIC50 [8] was no more than 0.032 µg/mL and the MIC50 [9] was no more than 0.032 µg/mL. For the same molecule, the MIC50 [10] was 1 µg/mL (≈ 0.877 µM), the MIC50 [11] was 1 µg/mL (≈ 0.877 µM) and the MIC50 [12] was 0.25 µg/mL (≈ 0.219 µM). For the same molecule, the MIC50 [13] was 0.13 µg/mL (≈ 0.114 µM), the MIC50 [14] was no more than 0.032 µg/mL and the MIC50 [15] was 1 µg/mL (≈ 0.877 µM). It also gave an MIC50 [16] of no more than 0.032 µg/mL, an MIC50 [17] of no more than 0.032 µg/mL and an MIC50 [18] of no more than 0.032 µg/mL. It also gave an MIC50 [19] of no more than 0.032 µg/mL, an MIC50 [20] of 0.25 µg/mL (≈ 0.219 µM) and an MIC50 [21] of no more than 0.032 µg/mL. It also gave an MIC50 [22] of 8 µg/mL (≈ 7.02 µM), an MIC50 [23] of no more than 0.032 µg/mL and an MIC50 [24] of no more than 0.032 µg/mL. The MIC50 [25] was 0.13 µg/mL (≈ 0.114 µM), the MIC50 [26] was 16 µg/mL (≈ 14 µM) and the MIC50 [27] was no more than 0.032 µg/mL. It also gave an MIC50 [28] of no more than 0.032 µg/mL, an MIC50 [29] of no more than 0.032 µg/mL and an MIC50 [30] of no more than 0.032 µg/mL. For the same molecule, the MIC50 [31] was no more than 0.032 µg/mL, the MIC50 [32] was no more than 0.032 µg/mL and the MIC50 [33] was no more than 0.032 µg/mL. It also gave an MIC50 [34] of no more than 0.032 µg/mL, an MIC50 [35] of no more than 0.032 µg/mL and an MIC50 [36] of 0.5 µg/mL (≈ 0.438 µM). It also gave an MIC50 [37] of no more than 0.032 µg/mL, an MIC50 [38] of 0.25 µg/mL (≈ 0.219 µM) and an MIC50 [39] of 4 µg/mL (≈ 3.51 µM). It also gave an MIC50 [40] of 0.5 µg/mL (≈ 0.438 µM), an MIC50 [41] of 0.13 µg/mL (≈ 0.114 µM) and an MIC50 [42] of 0.13 µg/mL (≈ 0.114 µM). For the same molecule, the MIC50 [43] was no more than 0.032 µg/mL, the MIC50 [44] was no more than 0.032 µg/mL and the MIC50 [45] was no more than 0.032 µg/mL.
